Source: ChEMBL document CHEMBL1155944 (J Med Chem, 2008)
The source made the active and inactive calls. The rule behind the calls is not given here.

Experiments:
[1] = target: Gamma-aminobutyric acid receptor subunit alpha-6 (Rattus norvegicus) (UniProt P30191); test: Displacement of [3H]Muscimol from GABAAalpha6 receptor in Sprague-Dawley rat brain cerebellum membrane at 1 mM; type: tissue-based
How it was run: (§1)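 Well-washed membranes from adult male Sprague-Dawley rat cortex or cerebellum (50–200 μg protein). Incubated 60 min on ice in 50 mM Tris/citrate, pH 7.3, with 6 nM [3H]muscimol and test compound. […] Filtered and counted by scintillation. IC50 and pseudo-Hill coefficient obtained by nonlinear regression.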

[2] = target: Gamma-aminobutyric acid receptor subunit alpha-6 (Rattus norvegicus) (UniProt P30191); test: Displacement of [3H]Muscimol from GABAAalpha6 receptor in Sprague-Dawley rat brain cerebellum membrane at 100 uM; type: tissue-based; how it was run: as §1
Rattus norvegicus [3] = species on record: Rattus norvegicus; test: Displacement of [3H]Muscimol from GABAA alpha-1-alpha-5 receptor in Sprague-Dawley rat brain cortex membrane at 100 uM; how it was run: as §1
Rattus norvegicus [4] = species on record: Rattus norvegicus; test: Displacement of [3H]Muscimol from GABAA alpha-1-alpha-5 receptor in Sprague-Dawley rat brain cortex membrane at 1 mM; how it was run: as §1
Rattus norvegicus [5] = species on record: Rattus norvegicus; test: (§2) Displacement of [3H]Muscimol from GABAA alpha-1-alpha-5 receptor in Sprague-Dawley rat brain cortex membrane; how it was run: as §1
[6] = as §2; how it was run: as §1
[7] = target: Gamma-aminobutyric acid receptor subunit alpha-6 (Rattus norvegicus, UniProt P30191); test: (§3) Displacement of [3H]Muscimol from GABAAalpha6 receptor in Sprague-Dawley rat brain cerebellum membrane; type: tissue-based; how it was run: as §1
[8] = target: Gamma-aminobutyric acid receptor subunit alpha-6 (Rattus norvegicus) (UniProt P30191); test: as §3; type: tissue-based; how it was run: as §1

Gamma-aminobutyric acid receptor subunit alpha-6 (Rattus norvegicus), sequence (P30191 whole entry): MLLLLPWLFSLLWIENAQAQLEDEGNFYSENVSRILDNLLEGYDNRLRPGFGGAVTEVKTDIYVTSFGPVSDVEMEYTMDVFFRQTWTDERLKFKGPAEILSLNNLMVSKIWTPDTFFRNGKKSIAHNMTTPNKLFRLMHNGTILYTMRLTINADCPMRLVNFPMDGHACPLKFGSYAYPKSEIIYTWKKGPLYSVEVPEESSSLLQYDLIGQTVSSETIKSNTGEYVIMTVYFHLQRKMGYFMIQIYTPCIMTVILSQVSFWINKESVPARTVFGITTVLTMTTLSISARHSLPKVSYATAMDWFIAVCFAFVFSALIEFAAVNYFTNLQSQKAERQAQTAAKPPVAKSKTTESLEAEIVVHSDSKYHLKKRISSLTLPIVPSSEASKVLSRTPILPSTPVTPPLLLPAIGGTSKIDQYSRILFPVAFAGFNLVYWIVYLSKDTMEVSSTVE
Gamma-aminobutyric acid receptor subunit alpha-6, sequence (P30191 whole entry): as above

Row | SMILES | inhibition [1] | inhibition [2] | inhibition (Rattus norvegicus [3]) | inhibition (Rattus norvegicus [4]) | Activity [1] | Activity [2] | Activity (Rattus norvegicus [3]) | Activity (Rattus norvegicus [4]) | logIC50 (Rattus norvegicus [5]) | IC50 [6] | IC50 [7] | logIC50 [8]
1 | Cc1nnc(O)o1 | 4% | 3% | 7% | 26% |  |  |  |  |  |  |  | 
2 | Sc1nnc(C2CCCNC2)o1 (stereo not given) | 42% | 15% | 12% | 51% |  |  |  |  |  |  |  | 
3 | Oc1nnc(C2CCN(Cc3ccccc3)CC2)o1 | 30% | 7% | 12% | 50% |  |  |  |  |  |  |  | 
4 | CN1CCC(c2nnc(O)o2)CC1 | 26% | 6% | 4% | 27% |  |  |  |  |  |  |  | 
5 | Sc1nnc(C2CCNCC2)n1Cc1ccccc1 |  | 13% | -6% |  |  |  |  |  |  |  |  | 
6 | NCc1nnc(S)n1Cc1ccccc1 |  |  |  |  | inactive | inactive | inactive | inactive |  |  |  | 
7 | CN(C)Cc1nnc(S)o1 | 37% | 3% | 22% | 47% |  |  |  |  |  |  |  | 
8 | NCc1nnc(O)n1Cc1ccccc1 | 2% | 1% | 4% | 11% |  |  |  |  |  |  |  | 
9 | Oc1nnc(C2CCCCC2)o1 | 1% |  | 18% | -2% |  |  |  |  |  |  |  | 
10 | Oc1nnc(C2CCCNC2)o1 (stereo not given) | 10% | 9% | 1% | 24% |  |  |  |  |  |  |  | 
11 | CN1CCC(c2nnc(S)o2)CC1 | 27% | 8% | 6% | 48% |  |  |  |  |  |  |  | 
12 | NCCc1nnc(S)o1 | 67% | 23% | 9% | 61% |  |  |  |  |  |  |  | 
13 | c1ccc(CN2CCC(c3nnco3)CC2)cc1 | -5% | 1% | -5% | 1% |  |  |  |  |  |  |  | 
14 | S=c1[nH]nc(C2CCCCC2)o1 | -3% | 0% | 10% | 18% |  |  |  |  |  |  |  | 
15 | Sc1nnc(C2CCN(Cc3ccccc3)CC2)o1 | 30% | 6% | 3% | 33% |  |  |  |  |  |  |  | 
16 | CNCc1nnc(S)o1 | 16% | 9% | 17% | 24% |  |  |  |  |  |  |  | 
17 | Oc1nnc(C2CCNCC2)n1Cc1ccccc1 | 52% | 14% | 18% | 56% |  |  |  |  |  |  |  | 
18 | C[C@@H](N)c1nnc(O)o1 | 34% | 13% | 26% | 16% |  |  |  |  |  |  |  | 
19 | NCCc1nnc(O)o1 | 98% | 89% | 85% | 100% |  |  |  |  | 0.971 | 9.4 µM | 7.4 µM | 0.868
20 | CNCc1nnc(O)o1 | 64% | 22% | 14% | 58% |  |  |  |  |  |  |  | 
21 | Sc1nnc([C@@H]2CCCN2)o1 | 31% | -2% | 21% | 36% |  |  |  |  |  |  |  | 
22 | NCc1nnc(S)o1 | 95% | 61% | 58% | 99% |  |  |  |  | 1.76 | 57 µM | 49 µM | 1.69
23 | Oc1nnc([C@@H]2CCCN2)o1 | 13% | 8% | 5% | 10% |  |  |  |  |  |  |  | 
24 | Cc1nnc(S)o1 | -3% | -4% | 20% | 10% |  |  |  |  |  |  |  | 
25 | CN(C)Cc1nnc(O)o1 | 26% | 5% | 3% | 27% |  |  |  |  |  |  |  | 
